{"source": "ChEMBL document CHEMBL1138791", "about": "“Acyl sulfonamide anti-proliferatives: benzene substituent structure-activity relationships for a novel class of antitumor agents” (J Med Chem, 2004)", "key": {"[1]": {"assay": "Diameter of zone of inhibition for cell colony formation of normal fibroblast at the dose of 210 ug; Range is 0-9.425", "type": "functional, Homo sapiens", "how_it_was_run": "(§1)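 Soft agar disk diffusion: leukemia (L1210), solid tumor (HCT116, or colon H15) and normal fibroblast cells seeded in soft agar in separate 60 mm dishes. Compound applied to a filter paper disk (dose in μg/disk) set on the agar. Colony-formation inhibition zones read after 6–7 days at 37 °C. 200 zone units = 6.5 mm; 950 = total inhibition; a range marks partial colony shrinkage. n > 2 unless noted.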"}, "L1210 [2]": {"test_system": "L1210", "assay": "Diameter of zone of inhibition for cell colony formation of leukemia L1210 at the dose of 210 ug; Range is 6.5-8.125", "type": "functional, Mus musculus", "how_it_was_run": "as §1"}, "HCT-116 [3]": {"test_system": "HCT-116", "assay": "Diameter of zone of inhibition for cell colony formation of solid tumor HCT116 at the dose of 210 ug", "type": "functional, Homo sapiens", "how_it_was_run": "(§2)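 HCT116, L1210 leukaemia and normal fibroblast cells were seeded in soft agar in separate 60 mm dishes. The compound was applied to a filter-paper disk laid on the agar. Colony-formation inhibition zones were read after 6–7 days at 37 °C and expressed in zone units (200 units = 6.5 mm; 950 = total inhibition; 0 = none). n > 2 unless otherwise indicated.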"}, "HCT-116 [4]": {"test_system": "HCT-116", "assay": "Diameter of zone of inhibition for cell colony formation of solid tumor HCT116 at the dose of 190 ug", "type": "functional, Homo sapiens", "how_it_was_run": "as §1"}, "[5]": {"assay": "Diameter of zone of inhibition for cell colony formation of normal fibroblast at the dose of 190 ug; Range is 0-8.775", "type": "functional, Homo sapiens", "how_it_was_run": "as §1"}, "L1210 [6]": {"test_system": "L1210", "assay": "Diameter of zone of inhibition for cell colony formation of leukemia L1210 at the dose of 190 ug; Range is 0-6.825", "type": "functional, Mus musculus", "how_it_was_run": "as §1"}, "[7]": {"assay": "Diameter of zone of inhibition for cell colony formation of normal fibroblast at the dose of 190 ug", "type": "functional, Homo sapiens", "how_it_was_run": "as §1"}, "L1210 [8]": {"test_system": "L1210", "assay": "Diameter of zone of inhibition for cell colony formation of leukemia L1210 at the dose of 190 ug", "type": "functional, Mus musculus", "how_it_was_run": "as §1"}, "[9]": {"assay": "Diameter of zone of inhibition for cell colony formation of normal fibroblast at the dose of 190 ug; Range is 0-12.025", "type": "functional, Homo sapiens", "how_it_was_run": "as §1"}, "[10]": {"assay": "Diameter of zone of inhibition for cell colony formation of normal fibroblast at the dose of 200 ug; Range is 0-11.7", "type": "functional, Homo sapiens", "how_it_was_run": "as §1"}, "L1210 [11]": {"test_system": "L1210", "assay": "Diameter of zone of inhibition for cell colony formation of leukemia L1210 at the dose of 200 ug", "type": "functional, Mus musculus", "how_it_was_run": "as §1"}, "HCT-116 [12]": {"test_system": "HCT-116", "assay": "Diameter of zone of inhibition for cell colony formation of solid tumor HCT116 at the dose of 200 ug", "type": "functional, Homo sapiens", "how_it_was_run": "as §2"}, "L1210 [13]": {"test_system": "L1210", "assay": "Diameter of zone of inhibition for cell colony formation of leukemia L1210 at the dose of 200 ug; Range is 0-6.5", "type": "functional, Mus musculus", "how_it_was_run": "as §1"}, "[14]": {"assay": "Diameter of zone of inhibition for cell colony formation of normal fibroblast at the dose of 200 ug; Range is 0-2.6", "type": "functional, Homo sapiens", "how_it_was_run": "as §1"}, "[15]": {"assay": "Diameter of zone of inhibition for cell colony formation of normal fibroblast at the dose of 210 ug", "type": "functional, Homo sapiens", "how_it_was_run": "as §1"}, "L1210 [16]": {"test_system": "L1210", "assay": "Diameter of zone of inhibition for cell colony formation of leukemia L1210 at the dose of 210 ug", "type": "functional, Mus musculus", "how_it_was_run": "as §1"}, "[17]": {"assay": "Diameter of zone of inhibition for cell colony formation of normal fibroblast at the dose of 190 ug; Range is", "type": "functional, Homo sapiens", "how_it_was_run": "as §1"}, "[18]": {"assay": "Diameter of zone of inhibition for cell colony formation of normal fibroblast at the dose of 190 ug; Range is 0-16.575", "type": "functional, Homo sapiens", "how_it_was_run": "as §1"}, "L1210 [19]": {"test_system": "L1210", "assay": "Diameter of zone of inhibition for cell colony formation of leukemia L1210 at the dose of 190 ug; Range is 0-10.4", "type": "functional, Mus musculus", "how_it_was_run": "as §1"}, "[20]": {"assay": "Diameter of zone of inhibition for cell colony formation of normal fibroblast at the dose of 200 ug", "type": "functional, Homo sapiens", "how_it_was_run": "as §1"}, "L1210 [21]": {"test_system": "L1210", "assay": "Diameter of zone of inhibition for cell colony formation of leukemia L1210 at the dose of 210 ug; Range is 0-11.375", "type": "functional, Mus musculus", "how_it_was_run": "as §1"}, "[22]": {"assay": "Diameter of zone of inhibition for cell colony formation of normal fibroblast at the dose of 210 ug; Range is 0-13", "type": "functional, Homo sapiens", "how_it_was_run": "as §1"}}}
{"smiles": "O=C(NS(=O)(=O)c1ccc(-c2ccccc2)cc1)c1ccc(Cl)cc1Cl", "values": [{"measurement": "Inhibition", "setting": "[1]", "value": 9.42, "unit": "mm"}, {"measurement": "Inhibition", "setting": "L1210 [2]", "value": 8.12, "unit": "mm"}, {"measurement": "Inhibition", "setting": "HCT-116 [3]", "value": 16.25, "unit": "mm"}]}
{"smiles": "O=C(NS(=O)(=O)c1ccc(Br)c(Br)c1)c1ccc(Cl)cc1Cl", "values": [{"measurement": "Inhibition", "setting": "HCT-116 [4]", "value": 13.84, "unit": "mm"}, {"measurement": "Inhibition", "setting": "[5]", "value": 8.77, "unit": "mm"}, {"measurement": "Inhibition", "setting": "L1210 [6]", "value": 6.82, "unit": "mm"}]}
{"smiles": "CN(C)c1ccc(C(=O)NS(=O)(=O)c2ccc(Cl)cc2)cc1", "values": [{"measurement": "Inhibition", "setting": "HCT-116 [4]", "value": 11.7, "unit": "mm"}, {"measurement": "Inhibition", "setting": "[7]", "value": 0, "unit": "mm"}, {"measurement": "Inhibition", "setting": "L1210 [8]", "value": 5.85, "unit": "mm"}]}
{"smiles": "O=C(NS(=O)(=O)c1cccc(-c2ccccc2)c1)c1ccc(Cl)cc1Cl", "values": [{"measurement": "Inhibition", "setting": "[9]", "value": 12.02, "unit": "mm"}, {"measurement": "Inhibition", "setting": "HCT-116 [4]", "value": 19.5, "unit": "mm"}, {"measurement": "Inhibition", "setting": "L1210 [8]", "value": 0, "unit": "mm"}]}
{"smiles": "O=C(NS(=O)(=O)c1ccc(Cl)cc1)c1ccc(C(F)(F)F)cc1C(F)(F)F", "values": [{"measurement": "Inhibition", "setting": "[10]", "value": 11.7, "unit": "mm"}, {"measurement": "Inhibition", "setting": "L1210 [11]", "value": 0, "unit": "mm"}, {"measurement": "Inhibition", "setting": "HCT-116 [12]", "value": 16.9, "unit": "mm"}]}
{"smiles": "COC(=O)c1ccc(S(=O)(=O)NC(=O)c2ccc(Cl)cc2Cl)cc1", "values": [{"measurement": "Inhibition", "setting": "L1210 [13]", "value": 6.5, "unit": "mm"}, {"measurement": "Inhibition", "setting": "HCT-116 [12]", "value": 21.12, "unit": "mm"}, {"measurement": "Inhibition", "setting": "[14]", "value": 2.6, "unit": "mm"}]}
{"smiles": "O=C(NS(=O)(=O)c1ccc(Cl)cc1)c1ccc([N+](=O)[O-])cc1", "values": [{"measurement": "Inhibition", "setting": "HCT-116 [4]", "value": 8.77, "unit": "mm"}, {"measurement": "Inhibition", "setting": "[7]", "value": 0, "unit": "mm"}, {"measurement": "Inhibition", "setting": "L1210 [8]", "value": 6.5, "unit": "mm"}]}
{"smiles": "O=C(NS(=O)(=O)c1ccccc1Cl)c1ccc(Cl)cc1Cl", "values": [{"measurement": "Inhibition", "setting": "[15]", "value": 0, "unit": "mm"}, {"measurement": "Inhibition", "setting": "HCT-116 [3]", "value": 0, "unit": "mm"}, {"measurement": "Inhibition", "setting": "L1210 [16]", "value": 0, "unit": "mm"}]}
{"smiles": "O=C(NS(=O)(=O)c1ccc([N+](=O)[O-])cc1)c1ccc(Cl)cc1Cl", "values": [{"measurement": "Inhibition", "setting": "HCT-116 [4]", "value": 17.55, "unit": "mm"}, {"measurement": "Inhibition", "setting": "[17]", "value": 10.07, "unit": "mm"}, {"measurement": "Inhibition", "setting": "L1210 [8]", "value": 3.57, "unit": "mm"}]}
{"smiles": "Cc1ccc(S(=O)(=O)NC(=O)c2ccc(Cl)cc2Cl)cc1", "values": [{"measurement": "Inhibition", "setting": "HCT-116 [4]", "value": 27.3, "unit": "mm"}, {"measurement": "Inhibition", "setting": "[18]", "value": 16.57, "unit": "mm"}, {"measurement": "Inhibition", "setting": "L1210 [19]", "value": 10.4, "unit": "mm"}]}
{"smiles": "O=C(NS(=O)(=O)c1cc([N+](=O)[O-])ccc1Cl)c1ccc(Cl)cc1Cl", "values": [{"measurement": "Inhibition", "setting": "[20]", "value": 0, "unit": "mm"}, {"measurement": "Inhibition", "setting": "L1210 [11]", "value": 0, "unit": "mm"}, {"measurement": "Inhibition", "setting": "HCT-116 [12]", "value": 0, "unit": "mm"}]}
{"smiles": "CN(C)c1ccc(S(=O)(=O)NC(=O)c2ccc(Cl)cc2Cl)cc1", "values": [{"measurement": "Inhibition", "setting": "L1210 [21]", "value": 11.37, "unit": "mm"}, {"measurement": "Inhibition", "setting": "[22]", "value": 13, "unit": "mm"}, {"measurement": "Inhibition", "setting": "HCT-116 [3]", "value": 28.75, "unit": "mm"}]}
